ChEMBL document CHEMBL1240465, “Prenylflavonoids and prenyl/alkyl-phloroacetophenones: synthesis and antitumour biological evaluation” (Eur J Med Chem, 2010)

How the values were obtained:
Assay type in all cases: functional, cell-based
HeLa = experiment: Cytotoxicity against human HeLa cells after 72 hrs by XTT assay
Outline: (§1)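 Cells grown in DMEM (A549, HT-29, HeLa) or RPMI1640 (HL-60), both with 10% heat-inactivated fetal bovine serum, were exposed to compound across a concentration range for 72 h at 37 °C in humidified air/CO₂ (19/1), then read by XTT. Measurements were in triplicate. IC50 is the concentration giving 50% proliferation inhibition versus untreated controls, reported as mean ± S.D. of three independent determinations.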

HT-29 = experiment: Cytotoxicity against human HT-29 cells after 72 hrs by XTT assay; settings: HT-29, 72 h
Outline: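 Cells grown in DMEM (A549, HT-29, HeLa) or RPMI1640 (HL-60), both with 10% heat-inactivated fetal bovine serum, were exposed to compound across a concentration range for 72 h at 37 °C in humidified air/CO₂ (19/1), then read by XTT. Measurements were in triplicate.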

HL-60 = experiment: Cytotoxicity against human HL60 cells after 72 hrs by XTT assay; settings: HL-60, 72 h; outline: as §1
A549 = experiment: Cytotoxicity against human A549 cells after 72 hrs by XTT assay; settings: A549, 72 h; outline: as §1

CC(=O)c1c(O)cc(O)cc1OC/C=C(\C)CC/C=C(\C)CCC=C(C)C
IC50 (HeLa): 31 µM
IC50 (HT-29): 29 µM
IC50 (HL-60): 31 µM
IC50 (A549): 32 µM

CC(C)=CCC/C(C)=C/COc1c(C/C=C(\C)CCC=C(C)C)c(O)c2c(=O)cc(-c3ccccc3)oc2c1C/C=C(\C)CCC=C(C)C
IC50 (HeLa): 30 µM
IC50 (HT-29): 32 µM
IC50 (A549): 29 µM

C=C1CC[C@H]2C(C)(C)CCC[C@]2(C)[C@H]1CC/C(C)=C/COc1cc(O)c2c(=O)c(OC/C=C(\C)CC[C@H]3C(=C)CC[C@H]4C(C)(C)CCC[C@]34C)c(-c3ccc(O)cc3)oc2c1
IC50 (HeLa): > 100 µM
IC50 (HT-29): > 100 µM
IC50 (A549): > 100 µM

C=C1CC[C@H]2C(C)(C)CCC[C@]2(C)[C@H]1CC/C(C)=C/COc1cc(O)c2c(=O)c(O)c(-c3ccc(O)cc3)oc2c1
IC50 (HeLa): > 100 µM
IC50 (HT-29): > 100 µM
IC50 (A549): > 100 µM

C=C1CC[C@H]2C(C)(C)CCC[C@]2(C)[C@H]1CC/C(C)=C/Cc1c(O)cc(O)c2c(=O)c(O)c(-c3ccc(O)cc3)oc12
IC50 (HeLa): 30 µM
IC50 (HT-29): 29 µM
IC50 (A549): 32 µM

C=C1CC[C@H]2C(C)(C)CCC[C@]2(C)[C@H]1CC/C(C)=C/COc1c(-c2ccc(O)cc2)oc2cc(O)cc(O)c2c1=O
IC50 (HeLa): 27 µM
IC50 (HT-29): 30 µM
IC50 (A549): 26 µM

C=C1CC[C@H]2C(C)(C)CCC[C@]2(C)[C@H]1CC/C(C)=C/COc1cc(O)c2c(=O)c(OC/C=C(\C)CC[C@H]3C(=C)CC[C@H]4C(C)(C)CCC[C@]34C)c(-c3ccc(OC)cc3)oc2c1
IC50 (HeLa): > 100 µM
IC50 (HT-29): > 100 µM
IC50 (A549): > 100 µM

C=C1CC[C@H]2C(C)(C)CCC[C@]2(C)[C@H]1CC/C(C)=C/COc1cc(O)c2c(=O)c(O)c(-c3ccc(OC)cc3)oc2c1
IC50 (HeLa): > 100 µM
IC50 (HT-29): > 100 µM
IC50 (A549): > 100 µM

C=C1CC[C@H]2C(C)(C)CCC[C@]2(C)[C@H]1CC/C(C)=C/Cc1c(O)cc(O)c2c(=O)c(O)c(-c3ccc(OC)cc3)oc12
IC50 (HeLa): > 100 µM
IC50 (HT-29): > 100 µM
IC50 (A549): > 100 µM

C=C1CC[C@H]2C(C)(C)CCC[C@]2(C)[C@H]1CC/C(C)=C/COc1c(-c2ccc(OC)cc2)oc2cc(O)cc(O)c2c1=O
IC50 (HeLa): 30 µM
IC50 (HT-29): 32 µM
IC50 (A549): 30 µM

CC(=O)c1ccc(C)cc1O
IC50 (HeLa): > 100 µM
IC50 (HT-29): > 100 µM
IC50 (HL-60): > 100 µM
IC50 (A549): > 100 µM

CC(=O)c1c(O)cc(O)c2c1OC(C)(C)CC2
IC50 (HeLa): > 100 µM
IC50 (HT-29): > 100 µM
IC50 (HL-60): > 100 µM
IC50 (A549): > 100 µM

CC(=O)c1c(O)cc2c(c1O)CCC(C)(C)O2
IC50 (HeLa): > 100 µM
IC50 (HT-29): > 100 µM
IC50 (HL-60): > 100 µM
IC50 (A549): > 100 µM

CC(=O)c1c(O)cc(OCC=C(C)C)cc1O
IC50 (HeLa): 30 µM
IC50 (HT-29): 31 µM
IC50 (HL-60): 32 µM
IC50 (A549): > 100 µM

CC(=O)c1c(O)cc(O)cc1OCC=C(C)C
IC50 (HeLa): > 100 µM
IC50 (HT-29): > 100 µM
IC50 (HL-60): > 100 µM
IC50 (A549): > 100 µM

CC(=O)c1c(O)cc(O)c(CC=C(C)C)c1O
IC50 (HeLa): 28 µM
IC50 (HT-29): 30 µM
IC50 (HL-60): 32 µM
IC50 (A549): 29 µM

CCCCCCCC/C=C\CCCCCCCCOc1cc(O)c(C(C)=O)c(OCCCCCCCC/C=C\CCCCCCCC)c1
IC50 (HeLa): > 100 µM
IC50 (HT-29): > 100 µM
IC50 (HL-60): > 100 µM
IC50 (A549): > 100 µM

CC(C)=CCC/C(C)=C/COc1cc(O)c2c(=O)c(OC/C=C(\C)CCC=C(C)C)c(-c3ccc(O)cc3)oc2c1
IC50 (HeLa): > 100 µM
IC50 (HT-29): 31 µM
IC50 (A549): > 100 µM

CC(C)=CCC/C(C)=C/Cc1c(O)cc(O)c2c(=O)c(O)c(-c3ccc(O)cc3)oc12
IC50 (HeLa): 30 µM
IC50 (HT-29): 30 µM
IC50 (A549): 26 µM

CC(C)=CCC/C(C)=C/COc1c(-c2ccc(O)cc2)oc2cc(O)cc(O)c2c1=O
IC50 (HeLa): 23 µM
IC50 (HT-29): 25 µM
IC50 (A549): 27 µM

CC(=O)c1c(O)c2c(c3c1OC(C)(C)CC3)OC(C)(C)CC2
IC50 (HeLa): > 100 µM
IC50 (HT-29): 32 µM
IC50 (HL-60): 31 µM
IC50 (A549): > 100 µM

CC(=O)c1c(O)c(CC=C(C)C)c(O)c(CC=C(C)C)c1O
IC50 (HeLa): > 100 µM
IC50 (HT-29): > 100 µM
IC50 (HL-60): > 100 µM
IC50 (A549): > 100 µM

CC(=O)c1c(O)c(C/C=C(\C)CCC=C(C)C)c(O)c(C/C=C(\C)CCC=C(C)C)c1O
IC50 (HeLa): 31 µM
IC50 (HT-29): 20 µM
IC50 (HL-60): 19 µM
IC50 (A549): 32 µM
